From PMC7935786 (Cancer Science, 2021)
“And” between values parts separate entries of the source, which are not always exact repeats. Identical values can stand only once. “Also recorded” adds a separate entry of the source.

Key:
[1] = tested on: Japanese patients with relapsed or refractory B‐NHL; experiment: Phase I study: safety, adverse events and DLT; assay type: in vivo, human
Outline: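 Patients received 800 mg orally once in a 4-day cycle 0, then 800 mg BID in 28-day cycles; reduction to 600 then 400 mg BID permitted. AEs graded by CTCAE v4.03, with hematology, chemistry, urinalysis, vital signs, 12-lead ECG and LVEF by echo/MUGA. DLT assessed over cycles 0–1 in patients completing both with ≥75% cycle-1 compliance, or having DLT. Safety set: ≥1 dose.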

CYP3A4 = conditions: ref Unpublished data in Eisai, cited from earlier work
[2] = cited from earlier work
[3] = tested on: relapsed or refractory B‐cell lymphoma; experiment: Phase I study: antitumor activity, Lugano Classification; assay type: in vivo, human
Outline: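 Oral dosing: 800 mg single dose in 4-day cycle 0, then 800 mg BID in 28-day cycles. Response assessed by CT per Lugano Classification. Bone marrow aspiration or biopsy if screening was positive or unconfirmed, to confirm CR, or when clinically indicated. Best overall response summarized overall and by DLBCL or FL in patients receiving ≥1 dose. ORR given with two-sided Clopper-Pearson exact 95% CIs.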

[4] = Phase I study: plasma and urine pharmacokinetics; assay type: in vivo, human; conditions: for R ss: AUC(0-12h) on cycle 1 day 15/AUC(0-inf) on cycle 0 day 1; for t max: median (minimum, maximum)
[5] = tested on: refractory B‐NHL and advanced solid tumors; conditions: study outside of Japan; cited from earlier work
[6] = seven treated patients, investigator assessment

## CCN(c1cc(-c2ccc(CN3CCOCC3)cc2)cc(C(=O)NCc2c(C)cc(C)[nH]c2=O)c1C)C1CCOCC1 [Tazemetostat]
[1]; 800 mg BID, n = 7
  Anemia, all TEAEs, Grade ≥3: 1 (14.3) patients (%)
  Anemia, all TEAEs, all grades: 2 (28.6) patients (%)
  Anemia, treatment‐related TEAEs, Grade ≥3: 1 (14.3) patients (%)
  Anemia, treatment‐related TEAEs, all grades: 2 (28.6) patients (%)
  Blood creatinine increased, all TEAEs, Grade ≥3: 0 (0.0) patients (%)
  Blood creatinine increased, all TEAEs, all grades: 2 (28.6) patients (%)
  Blood creatinine increased, treatment‐related TEAEs, Grade ≥3: 0 (0.0) patients (%)
  Blood creatinine increased, treatment‐related TEAEs, all grades: 1 (14.3) patients (%)
  Constipation, all TEAEs, Grade ≥3: 0 (0.0) patients (%)
  Constipation, all TEAEs, all grades: 3 (42.9) patients (%)
  Constipation, treatment‐related TEAEs, Grade ≥3: 0 (0.0) patients (%)
  Constipation, treatment‐related TEAEs, all grades: 1 (14.3) patients (%)
  Dry eye, all TEAEs, Grade ≥3: 0 (0.0) patients (%)
  Dry eye, all TEAEs, all grades: 2 (28.6) patients (%)
  Dry eye, treatment‐related TEAEs, Grade ≥3: 0 (0.0) patients (%)
  Dry eye, treatment‐related TEAEs, all grades: 0 (0.0) patients (%)
  Dry skin, all TEAEs, Grade ≥3: 0 (0.0) patients (%)
  Dry skin, all TEAEs, all grades: 2 (28.6) patients (%)
  Dry skin, treatment‐related TEAEs, Grade ≥3: 0 (0.0) patients (%)
  Dry skin, treatment‐related TEAEs, all grades: 2 (28.6) patients (%)
  Dysgeusia, all TEAEs, Grade ≥3: 0 (0.0) patients (%)
  Dysgeusia, all TEAEs, all grades: 3 (42.9) patients (%)
  Dysgeusia, treatment‐related TEAEs, Grade ≥3: 0 (0.0) patients (%)
  Dysgeusia, treatment‐related TEAEs, all grades: 3 (42.9) patients (%)
  Fatigue, all TEAEs, Grade ≥3: 1 (14.3) patients (%)
  Fatigue, all TEAEs, all grades: 2 (28.6) patients (%)
  Fatigue, treatment‐related TEAEs, Grade ≥3: 1 (14.3) patients (%)
  Fatigue, treatment‐related TEAEs, all grades: 2 (28.6) patients (%)
  Insomnia, all TEAEs, Grade ≥3: 0 (0.0) patients (%)
  Insomnia, all TEAEs, all grades: 2 (28.6) patients (%)
  Insomnia, treatment‐related TEAEs, Grade ≥3: 0 (0.0) patients (%)
  Insomnia, treatment‐related TEAEs, all grades: 1 (14.3) patients (%)
  Leukopenia, all TEAEs, Grade ≥3: 1 (14.3) patients (%)
  Leukopenia, all TEAEs, all grades: 2 (28.6) patients (%)
  Leukopenia, treatment‐related TEAEs, Grade ≥3: 0 (0.0) patients (%)
  Leukopenia, treatment‐related TEAEs, all grades: 1 (14.3) patients (%)
  Muscle spasms, all TEAEs, Grade ≥3: 0 (0.0) patients (%)
  Muscle spasms, all TEAEs, all grades: 2 (28.6) patients (%)
  Muscle spasms, treatment‐related TEAEs, Grade ≥3: 0 (0.0) patients (%)
  Muscle spasms, treatment‐related TEAEs, all grades: 2 (28.6) patients (%)
  Nasopharyngitis, all TEAEs, Grade ≥3: 0 (0.0) patients (%)
  Nasopharyngitis, all TEAEs, all grades: 5 (71.4) patients (%)
  Nasopharyngitis, treatment‐related TEAEs, Grade ≥3: 0 (0.0) patients (%)
  Nasopharyngitis, treatment‐related TEAEs, all grades: 0 (0.0) patients (%)
  Neutropenia, all TEAEs, Grade ≥3: 1 (14.3) patients (%)
  Neutropenia, all TEAEs, all grades: 2 (28.6) patients (%)
  Neutropenia, treatment‐related TEAEs, Grade ≥3: 0 (0.0) patients (%)
  Neutropenia, treatment‐related TEAEs, all grades: 1 (14.3) patients (%)
  Rash, all TEAEs, Grade ≥3: 0 (0.0) patients (%)
  Rash, all TEAEs, all grades: 2 (28.6) patients (%)
  Rash, treatment‐related TEAEs, Grade ≥3: 0 (0.0) patients (%)
  Rash, treatment‐related TEAEs, all grades: 2 (28.6) patients (%)
  Stomatitis, all TEAEs, Grade ≥3: 0 (0.0) patients (%)
  Stomatitis, all TEAEs, all grades: 2 (28.6) patients (%)
  Stomatitis, treatment‐related TEAEs, Grade ≥3: 0 (0.0) patients (%)
  Stomatitis, treatment‐related TEAEs, all grades: 2 (28.6) patients (%)
  Thrombocytopenia, all TEAEs, Grade ≥3: 2 (28.6) patients (%)
  Thrombocytopenia, all TEAEs, all grades: 3 (42.9) patients (%)
  Thrombocytopenia, treatment‐related TEAEs, Grade ≥3: 2 (28.6) patients (%)
  Thrombocytopenia, treatment‐related TEAEs, all grades: 3 (42.9) patients (%)
[1]; cycles 0 and 1, six evaluable patients, 800 mg BID
  dose‐limiting toxicity (DLT): No DLTs; also recorded: did not observe any DLT
[1]; n = 7
  AE anemia: 29%
  AE constipation: 42.9%
  AE dry skin: 29%
  AE dysgeusia: 42.9% and 43%
  AE fatigue: 29%
  AE leading to dose reduction: 14.3%
  AE nasopharyngitis: 71.4%
  AE rash: 29%
  AE stomatitis: 29%
  AE thrombocytopenia: 42.9% and 43%
  AEs leading to dose interruption: 57.1%
  Grade 3 AE anemia: 14.3%
  Grade 3 AE fatigue: 14.3%
  Grade 3 AE hypophosphatemia: 14.3%
  Grade 3 AE increased γ‐glutamyltransferase: 14.3%
  Grade 3 AE leukopenia: 14.3%
  Grade 3 AE lymphopenia: 14.3%
  Grade 3 AE neutropenia: 14.3%
  Grade 3 AE squamous cell carcinoma of the tongue: 14.3%
  Grade 3 AE thrombocytopenia: 28.6%
  Grade 3 or higher AEs: 57.1%
  Grade 4 AE increased levels of blood triglycerides: 14.3%
  Grade 4 AE intestinal perforation: 14.3%
  TR‐AE dysgeusia: 42.9%
  TR‐AE thrombocytopenia: 42.9%
  grade 2 peripheral neuropathy, leading to drug dose reduction: 14.3%
  patients having at least one TR‐AE: 85.7%
  patients who died or had AEs resulting in death: None
  patients who experienced at least one AE: seven
  treatment‐related serious AEs: No treatment‐related serious AEs
[1]; n = 7, intestinal perforation and squamous cell carcinoma of the tongue
  Serious AEs: 28.6%
[1]; n = 7, listed as tazemetostat
  treatment‐related serious AEs: both assessed as not related to study drug; also recorded: No treatment‐related SAEs
[1]; n = 7, section 3.2
  patients who received a reduction in the tazemetostat dose: 14.3%
[1]; one patient
  time to first dose reduction: 4.9 months
CYP3A4; in vitro
  effect on the activity of CYP3A4: induce and inhibit
CYP3A4
  metabolizing enzyme: mainly metabolized by CYP3A4
[2]; 99 patients
  treatment‐related deaths: no treatment‐related deaths
[2]; all 99 patients
  treatment‐related grade 3 or higher AE anemia: 2%
  treatment‐related grade 3 or higher AE neutropenia: 3%
  treatment‐related grade 3 or higher AE thrombocytopenia: 3%
[2]; four of 99 patients
  Treatment‐related SAEs: 4%
[3]; DLBCL
  responses in patients with DLBCL: one of three
[3]; DLBCL (n = 3), 800 mg BID
  Best overall response: Complete response (CR): 1 (33.3) n (%)
  Best overall response: Not evaluable: 0 (0.0) n (%)
  Best overall response: Partial response (PR): 0 (0.0) n (%)
  Best overall response: Progressive disease: 2 (66.7) n (%)
  Best overall response: Stable disease: 0 (0.0) n (%)
  Objective response rate (CR + PR): 1 (33.3) n (%)
[3]; FL
  responses in patients with FL: three of four
[3]; FL (n = 4), 800 mg BID
  Best overall response: Complete response (CR): 0 (0.0) n (%)
  Best overall response: Not evaluable: 0 (0.0) n (%)
  Best overall response: Partial response (PR): 3 (75.0) n (%)
  Best overall response: Progressive disease: 0 (0.0) n (%)
  Best overall response: Stable disease: 1 (25.0) n (%)
  Objective response rate (CR + PR): 3 (75.0) n (%)
[3]; Total (n = 7), 800 mg BID
  Best overall response: Complete response (CR): 1 (14.3) n (%)
  Best overall response: Not evaluable: 0 (0.0) n (%)
  Best overall response: Partial response (PR): 3 (42.9) n (%)
  Best overall response: Progressive disease: 2 (28.6) n (%)
  Best overall response: Stable disease: 1 (14.3) n (%)
  Objective response rate (CR + PR): 4 (57.1) n (%)
[3]; all patients (4/7), 800 mg BID
  ORR: 57.1%
[3]; n = 7
  patients who experienced a reduction of tumor burden: 85.7%
[3]; one patient with FL with gain‐of‐function mutation in EZH2, partial response
  maximum change in the sum of the product of the diameters from baseline in the target lesion: −82.3%
[3]; [6]
  CR as BOR: 14.3%
  PR as BOR: 42.9%
  progressive disease as BOR: 28.6%
  stable disease as BOR: 14.3%
[4]; 800 mg oral
  absorption after oral administration: rapidly absorbed
[4]; mean (SD)
  R ss: 0.849 (0.277)
[4]; mean (SD), listed as tazemetostat
  R ss: 0.849
[4]; both after C0D1 and C1D15 dosing
  mean urinary excretion of tazemetostat: less than 3%
[4]; human, plasma, oral, 800 mg
  Vd/F: 1910 L
[4]; human, plasma, oral, 800 mg BID, AUC(0‐ t ), plasma, after multiple doses, Cycle 1 day 15, last sampling time point 12 h, mean (SD), N = 7
  AUC: 4490 ng·h/mL
[4]; human, plasma, oral, 800 mg BID, t max, plasma, after multiple doses, Cycle 1 day 15, N = 7
  t max: ~1 h
[4]; human, plasma, oral, 800 mg, AUC(0‐12 h), plasma, after single dose, Cycle 0 day 1, mean (SD), N = 7
  AUC: 4700 ng·h/mL
[4]; human, plasma, oral, 800 mg, AUC(0‐ t ), plasma, after single dose, Cycle 0 day 1, last sampling time point 72 h, mean (SD), N = 7
  AUC: 5990 ng·h/mL
[4]; human, plasma, oral, 800 mg, AUC(0‐inf), plasma, after single dose, Cycle 0 day 1, mean (SD), N = 7
  AUC: 6030 ng·h/mL
[4]; human, plasma, oral, 800 mg, t max, plasma, after single dose, Cycle 0 day 1, N = 7
  t max: ~2 h
[4]; human, plasma, po, 800 mg
  Cmax: 1150 ng/mL
[4]; plasma, after multiple doses 800 mg BID, Cycle 1 day 15, mean (SD), N = 7
  C ss,min: 95.1 (37.7) ng/mL
[4]; plasma, after multiple doses, Cycle 1 day 15, N = 7
  t max: 1.05 (0.88, 2.03) h
[4]; plasma, after single dose, Cycle 0 day 1, N = 7
  t max: 1.97 (0.95, 4.08) h
[5]
  recommended dose: 800 mg BID
